According to ChEMBL document CHEMBL1153784, “Synthesis, characterization, antiamoebic activity and toxicity of novel bisdioxazole derivatives” (Eur J Med Chem, 2009):

How the values were obtained:
[1] = test system: Entamoeba histolytica; assay: Antiamoebic activity against Entamoeba histolytica HM1:IMSS trophozoites after 72 hrs by microdilution method; assay type: functional, organism-based
Procedure, shortened: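 Trophozoites grown in Diamond TYIS-33 medium in 96-well plates; amoebae detached by chilling on ice. Compounds from freshly prepared 1 mg/ml DMSO stocks, twofold serial dilutions, DMSO at most 0.016%. Plates gassed with nitrogen 10 min, incubated 37 °C 72 h, washed with 0.9% NaCl, stained, dye released with 0.1 N NaOH, OD 490 nm. IC50 by linear regression of % inhibition vs log dose. Triplicate wells, repeated thrice.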

[2] = Toxicity in rat H9c2 cells assessed as cell viability at 12.5 ug/ml after 48 hrs by MTT assay; assay type: cell-based; settings: read-out: Activity
Procedure, shortened: (§1)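 Subconfluent H9c2 cardiac myoblasts exposed to increasing compound concentrations for 48 h at 37 °C in 5% CO2, with an untreated control. Cells washed in PBS, given 5 mg/ml MTT for 45 min at 37 °C. Crystals dissolved in acid isopropanol, absorbance read at 570 nm. Viability = absorbance of treated relative to untreated cells. Run in triplicate.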

[3] = Safety index, ratio of IC50 for rat H9c2 cells to IC50 for Entamoeba histolytica HM1:IMSS trophozoites; assay type: toxicity, cell-based; settings: read-out: Ratio IC50
[4] = Toxicity in rat H9c2 cells after 48 hrs by MTT assay; assay type: cell-based; procedure, shortened: as §1

Row | SMILES | IC50 [1] [µM] | viability at 48 h, 12.5 ug/ml [2] [%] | selectivity ratio [3] | IC50 at 48 h [4] [µM]
1 | Clc1ccc(C2ON=C(c3ccc(C4=NOC(c5ccc(Cl)cc5)O4)cc3)O2)cc1 (stereo not given) | 4.21 | – | – | –
2 | Clc1cccc(C2ON=C(c3ccc(C4=NOC(c5cccc(Cl)c5)O4)cc3)O2)c1 (stereo not given) | 1.41 | 83.5 | 5.67 | 8
3 | CCc1ccc(C2ON=C(c3ccc(C4=NOC(c5ccc(CC)cc5)O4)cc3)O2)cc1 (stereo not given) | 2.78 | – | – | –
4 | COc1ccc(C2ON=C(c3ccc(C4=NOC(c5ccc(OC)c(OC)c5)O4)cc3)O2)cc1OC (stereo not given) | 4.38 | – | – | –
5 | Cc1ccc(C2ON=C(c3ccc(C4=NOC(c5ccc(C)cc5)O4)cc3)O2)cc1 (stereo not given) | 1.05 | 82 | 46.7 | 49
6 | Cc1ncc([N+](=O)[O-])n1CCO [METRONIDAZOLE] | – | – | > 64.4 | > 116
7 | O/N=C/c1ccc(/C=N/O)cc1 | 5.73 | – | – | –
8 | Clc1ccc(C2ON=C(c3ccc(C4=NOC(c5ccc(Cl)c(Cl)c5)O4)cc3)O2)cc1Cl (stereo not given) | 6.1 | – | – | –
9 | c1ccc(C2ON=C(c3ccc(C4=NOC(c5ccccc5)O4)cc3)O2)cc1 (stereo not given) | 3.96 | – | – | –
10 | Clc1ccccc1C1ON=C(c2ccc(C3=NOC(c4ccccc4Cl)O3)cc2)O1 (stereo not given) | 1.22 | 96.2 | 27.9 | 34
11 | COc1ccc(C2ON=C(c3ccc(C4=NOC(c5ccc(OC)cc5)O4)cc3)O2)cc1 (stereo not given) | 1.01 | 89 | > 16.8 | > 17
12 | CC(C)c1ccc(C2ON=C(c3ccc(C4=NOC(c5ccc(C(C)C)cc5)O4)cc3)O2)cc1 (stereo not given) | 4.65 | – | – | –
